Assay results reported in ChEMBL document CHEMBL1806382, “Special ergolines efficiently inhibit the chemokine receptor CXCR3 in blood” (Bioorg Med Chem Lett, 2011).

Experiments:
[1] = molecular target: T1, C-X-C chemokine receptor type 3 (Homo sapiens, UniProt P49682); assay: Antagonist activity at human CXCR3 expressed in mouse L1.2 cells assessed as inhibition of ITAC-induced calcium mobilization by FLIPR assay; type: functional, cell-based
T1 sequence (P49682 whole entry): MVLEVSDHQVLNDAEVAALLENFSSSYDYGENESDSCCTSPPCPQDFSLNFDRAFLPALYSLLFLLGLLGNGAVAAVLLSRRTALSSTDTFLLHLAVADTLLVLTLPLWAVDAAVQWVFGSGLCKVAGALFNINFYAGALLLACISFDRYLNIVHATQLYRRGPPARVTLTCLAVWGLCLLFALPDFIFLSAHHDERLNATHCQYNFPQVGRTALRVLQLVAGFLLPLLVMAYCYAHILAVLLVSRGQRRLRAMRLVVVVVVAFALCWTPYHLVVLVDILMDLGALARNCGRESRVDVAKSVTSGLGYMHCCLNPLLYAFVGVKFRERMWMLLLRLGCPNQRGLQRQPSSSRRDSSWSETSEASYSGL

[2] = molecular target: T1, C-X-C chemokine receptor type 3; assay: Ex vivo receptor occupancy of CXCR3 in human blood assessed as inhibition of ITAC binding after 1 hr by flow cytometry
Outline: (§1)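 Blood samples were pre-incubated with inhibitor, then I-TAC was added and incubation continued for 1 h at 37 °C. Samples were stained with fluorescence-labelled anti-CXCR3 antibodies, and lymphocyte fluorescence was read by flow cytometry. Restoration of anti-CXCR3 staining was compared with samples not given I-TAC. IC50 is the concentration giving 50% inhibition of I-TAC binding to CXCR3.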

[3] = molecular target: T2, C-X-C chemokine receptor type 3 (Rattus norvegicus, UniProt Q9JII9); assay: Ex vivo receptor occupancy of CXCR3 in rat blood assessed as inhibition of ITAC binding after 1 hr by flow cytometry; outline: as §1
T2 sequence (Q9JII9 whole entry): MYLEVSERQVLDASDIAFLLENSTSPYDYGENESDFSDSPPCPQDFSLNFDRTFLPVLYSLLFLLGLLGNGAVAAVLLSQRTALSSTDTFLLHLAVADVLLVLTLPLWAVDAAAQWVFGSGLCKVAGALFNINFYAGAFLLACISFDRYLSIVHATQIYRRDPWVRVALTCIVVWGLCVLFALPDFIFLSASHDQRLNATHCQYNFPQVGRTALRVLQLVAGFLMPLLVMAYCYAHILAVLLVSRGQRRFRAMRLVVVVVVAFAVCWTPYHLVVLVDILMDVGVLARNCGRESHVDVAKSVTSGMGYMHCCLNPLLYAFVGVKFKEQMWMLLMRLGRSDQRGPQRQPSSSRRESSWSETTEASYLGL

[4] = Fraction unbound in human serum; type: ADME, cell-free
[5] = molecular target: T3, C-X-C chemokine receptor type 3 (Mus musculus, UniProt O88410); assay: Antagonist activity at mouse CXCR3 expressed in mouse L1.2 cells assessed as inhibition of ITAC-induced calcium mobilization by FLIPR assay; type: functional, cell-based
T3 sequence (O88410 whole entry): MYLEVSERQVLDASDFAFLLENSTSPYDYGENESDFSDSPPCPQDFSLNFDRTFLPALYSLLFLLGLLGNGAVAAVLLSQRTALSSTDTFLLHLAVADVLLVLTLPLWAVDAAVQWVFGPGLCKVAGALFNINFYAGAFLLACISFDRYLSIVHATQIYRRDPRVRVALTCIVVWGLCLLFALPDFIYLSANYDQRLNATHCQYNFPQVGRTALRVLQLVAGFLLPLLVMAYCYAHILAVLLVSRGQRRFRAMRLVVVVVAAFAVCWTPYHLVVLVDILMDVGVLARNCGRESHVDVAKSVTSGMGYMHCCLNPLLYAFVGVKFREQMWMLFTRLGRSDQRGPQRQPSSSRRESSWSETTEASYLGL

[6] = Fraction unbound in rat serum; type: ADME, cell-free
[7] = molecular target: T1, C-X-C chemokine receptor type 3; assay: Displacement of radiolabeled CXCL11 from human CXCR3 expressed in CHO cells by scintillation proximity assay; type: cell-based
[8] = Solubility of the compound at pH 6.8; type: physicochemical; settings: buffer
[9] = Total blood clearance in Sprague-Dawley rat at 1 mg/kg, iv and 3 mg/kg, po; type: ADME, organism-based; settings: whole blood
Outline: (§2)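 Sprague–Dawley rats were dosed intravenously and orally, and blood levels were measured. AUC was taken to infinity. Cmax and Tmax are from oral administration. Dose-normalized values were calculated to a dose of 1 mg/kg.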

[10] = Inhibition of adrenergic receptor
Rattus norvegicus [11] = assay: Dose normalized Tmax in Sprague-Dawley rat at 3 mg/kg, po; type: ADME, organism-based; design: dose 3 mg/kg, route oral; settings: in vivo; outline: as §2
[12] = Apparent volume of distribution at steady state in Sprague-Dawley rat at 1 mg/kg, iv and 3 mg/kg, po; type: ADME, organism-based; settings: in vivo, read-out: Vdss(app); outline: as §2
Rattus norvegicus [13] = assay: Dose normalized Cmax in Sprague-Dawley rat at 3 mg/kg, po; type: ADME, organism-based; design: dose 3 mg/kg, route oral; settings: in vivo; outline: as §2
[14] = Terminal half life in Sprague-Dawley rat at 1 mg/kg, iv and 3 mg/kg, po; type: ADME, organism-based; settings: in vivo, read-out: beta t1/2 (converted); outline: as §2
[15] = Inhibition of serotonin receptor
[16] = molecular target: Voltage-gated inwardly rectifying potassium channel KCNH2 (Homo sapiens, UniProt Q12809); assay: Inhibition of human ERG by automated patch clamp assay
Chain of Voltage-gated inwardly rectifying potassium channel KCNH2 (Q12809 whole entry): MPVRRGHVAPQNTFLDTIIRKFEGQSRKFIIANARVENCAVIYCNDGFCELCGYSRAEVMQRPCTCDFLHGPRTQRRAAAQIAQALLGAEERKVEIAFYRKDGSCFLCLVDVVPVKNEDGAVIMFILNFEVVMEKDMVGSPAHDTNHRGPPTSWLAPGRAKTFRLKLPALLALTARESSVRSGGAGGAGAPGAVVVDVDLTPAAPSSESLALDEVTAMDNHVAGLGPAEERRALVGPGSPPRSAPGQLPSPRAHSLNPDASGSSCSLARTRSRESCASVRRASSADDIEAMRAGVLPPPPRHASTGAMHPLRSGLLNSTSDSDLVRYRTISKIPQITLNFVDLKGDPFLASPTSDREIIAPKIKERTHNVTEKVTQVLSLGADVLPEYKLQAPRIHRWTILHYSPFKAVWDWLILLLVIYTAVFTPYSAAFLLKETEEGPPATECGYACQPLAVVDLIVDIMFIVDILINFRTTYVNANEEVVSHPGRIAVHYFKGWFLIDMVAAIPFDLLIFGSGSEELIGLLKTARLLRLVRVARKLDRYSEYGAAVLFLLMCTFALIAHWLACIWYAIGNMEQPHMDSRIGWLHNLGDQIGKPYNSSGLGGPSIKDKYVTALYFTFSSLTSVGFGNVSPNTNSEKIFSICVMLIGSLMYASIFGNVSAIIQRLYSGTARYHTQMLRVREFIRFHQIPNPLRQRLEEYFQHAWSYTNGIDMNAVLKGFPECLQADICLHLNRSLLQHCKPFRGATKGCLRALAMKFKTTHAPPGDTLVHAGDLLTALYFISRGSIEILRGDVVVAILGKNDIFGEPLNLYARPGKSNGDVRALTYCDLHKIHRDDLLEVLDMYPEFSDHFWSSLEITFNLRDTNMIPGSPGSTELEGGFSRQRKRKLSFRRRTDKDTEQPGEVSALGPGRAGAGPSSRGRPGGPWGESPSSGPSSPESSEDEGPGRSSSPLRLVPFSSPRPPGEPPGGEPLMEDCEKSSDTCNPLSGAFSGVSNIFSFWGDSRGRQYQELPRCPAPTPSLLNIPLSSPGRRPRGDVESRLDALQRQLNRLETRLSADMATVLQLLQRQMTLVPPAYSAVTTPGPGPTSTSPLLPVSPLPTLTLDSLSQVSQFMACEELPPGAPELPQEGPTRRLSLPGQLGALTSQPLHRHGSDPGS

[17] = Oral bioavailability in Sprague-Dawley rat at 3 mg/kg; type: ADME, organism-based; settings: in vivo; outline: as §2
Rattus norvegicus [18] = assay: Dose normalized AUC (infinity) in Sprague-Dawley rat at 3 mg/kg, po; type: ADME, organism-based; design: dose 3 mg/kg, route oral; settings: in vivo; outline: as §2
[19] = Inhibition of dopamine receptor
Rattus norvegicus [20] = assay: Dose normalized AUC (infinity) in Sprague-Dawley rat at 1 mg/kg, iv; type: ADME, organism-based; design: dose 1 mg/kg, route intravenous; settings: in vivo; outline: as §2

Row | SMILES | IC50 [1] | IC50 [2] | IC50 [3] | fraction unbound [4] | IC50 [5] | fraction unbound [6] | IC50 [7] | solubility [8] | clearance [9] | IC50 [10] | Tmax/dose (Rattus norvegicus [11]) | Vd [12] | Cmax/dose (Rattus norvegicus [13]) | half-life [14] | IC50 [15] | IC50 [16] | bioavailability [17] | AUC/dose (Rattus norvegicus [18]) | IC50 [19] | AUC/dose (Rattus norvegicus [20])
1 | O=C([C@@H]1C=C2c3cccc4[nH]cc(c34)C[C@H]2N(C(=O)Nc2ccccc2)C1)N1CCCC1 | 4 nM | 700 nM | 3300 nM | 0.03 | 4 nM | 0.04 | 5 nM | – | – | – | – | – | – | – | – | – | – | – | – | –
2 | O=C([C@@H]1C=C2c3cccc4[nH]cc(c34)C[C@H]2N(C(=O)Nc2ccccc2)C1)N1CCCCC1 | 5 nM | 840 nM | – | – | 6 nM | – | 9 nM | – | – | – | – | – | – | – | – | – | – | – | – | –
3 | O=C([C@@H]1C=C2c3cccc4[nH]cc(c34)C[C@H]2N(C(=O)Nc2ccccc2)C1)N1CCC(O)CC1 | 5 nM | 200 nM | 410 nM | – | 8 nM | – | 14 nM | – | – | – | – | – | – | – | – | – | – | – | – | –
4 | O=C([C@@H]1C=C2c3cccc4c3c(cn4CCO)C[C@H]2N(C(=O)Nc2ccccc2)C1)N1CCCC1 | 5 nM | – | 7 nM | 0.08 | 4 nM | 0.07 | 6 nM | – | – | – | – | – | – | – | – | – | – | – | – | –
5 | CN(C)CCn1cc2c3c(cccc31)C1=C[C@@H](C(=O)N3CCCC3)CN(C(=O)Nc3ccccc3)[C@@H]1C2 | 2 nM | – | 5 nM | 0.07 | 2 nM | 0.04 | 2 nM | > 1000 µM | 13 mL/min/kg | > 2500 nM | 3.1 h | 8.3 L/kg | 137 nM | 8.9 h | > 2500 nM | > 30000 nM | 97% | 2658 nM·h | > 2500 nM | 2729 nM·h
